This is an account of results in ChEMBL document CHEMBL1177808, “Benzofuran-substituted urea derivatives as novel P2Y(1) receptor antagonists” (Bioorg Med Chem Lett, 2010).

The target in assay [1] is T1, P2Y purinoceptor 1 (Homo sapiens, UniProt P47900). The assay can be described thus: Antagonist activity at P2Y1 expressed in HEK293 cells by FLIPR assay. In kind it is functional, cell-based. In outline:
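HEK-293 MSRII cells (endogenous P2Y1) grown in DMEM/F12 with 10% FBS, plated 20,000/well, cultured 48 h. Loaded with calcium 3 dye in HBSS pH 7.4 plus 2.5 mM probenecid, 1 h, 37 °C. Calcium flux read on FLIPR; IC50 from non-linear regression; at least three determinations.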

Assay [2] deals with T1, P2Y purinoceptor 1. Briefly: Displacement of [33P]2-MeS-ADP from human P2Y1 receptor expressed in human U2OS cells by scintillation counting. In kind it is cell-based. The gist of the method: (§1)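 Membranes from BacMam-transduced U2OS cells expressing human P2Y1, 0.5 µg prebound to 0.5 mg WGA-SPA beads. Radioligand 150 pM [33P]-2-MeS-ADP in 15 mM Hepes, 145 mM NaCl, 0.1 mM MgCl2, 5 mM EDTA, 5 mM KCl, with test compound dilutions or DMSO. Incubated 1 h at room temperature, centrifuged at 2000g, SPA counts read. At least three determinations.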

Assay [3] relates to Platelet. The assay can be described thus: Inhibition of ADP-mediated alpha granule release in human platelet assessed as inhibition of P-selectin expression at 10 uM by flow cytometry. In kind it is functional. In outline: (§2)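 Human PRP from drug-free volunteers (EDTA 10 mM, 300g 4 min), diluted 1:50 in Hepes-modified Tyrode's buffer pH 7.4. Compound or DMSO added, then immediately ADP 300 nM for 5 min. PE-anti-CD62P for 15 min, fixed 30 min in 2% paraformaldehyde, P-selectin read by flow cytometry.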
(In general: In flow cytometry, cells or beads pass a laser one at a time.)

The target of assay [4] is T1, P2Y purinoceptor 1. The assay can be described thus: Displacement of [33P]2-MeS-ADP from human P2Y1 receptor expressed in human U2OS cells at 10 uM by scintillation counting. The format is cell-based. In outline: as §1
For assay [5], the system named is Platelet. Briefly: Inhibition of ADP-mediated alpha granule release in human platelet assessed as inhibition of P-selectin expression by flow cytometry. The format is functional, cell-based. In outline: as §2

Usually IC50 stands for the concentration that gives 50% inhibition. Broadly, the Ki is a measure of affinity in units of concentration, obtained from inhibition or displacement. Higher therefore signals weaker binding. By inhibition is commonly meant how much of the control response was suppressed.

T1 sequence (P47900 whole entry): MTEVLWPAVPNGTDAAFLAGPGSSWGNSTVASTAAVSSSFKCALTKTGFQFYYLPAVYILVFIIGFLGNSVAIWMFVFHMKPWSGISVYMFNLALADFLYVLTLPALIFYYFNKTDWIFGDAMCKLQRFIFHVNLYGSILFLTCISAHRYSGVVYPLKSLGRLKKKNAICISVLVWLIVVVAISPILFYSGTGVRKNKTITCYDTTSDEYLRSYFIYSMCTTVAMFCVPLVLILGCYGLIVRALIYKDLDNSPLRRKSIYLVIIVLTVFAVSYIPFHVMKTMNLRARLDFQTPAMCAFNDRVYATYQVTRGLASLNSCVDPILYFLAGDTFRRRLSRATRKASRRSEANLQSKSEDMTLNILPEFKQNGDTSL

`CC(C)Oc1ccccc1-c1cc2cccc(NC(=O)Nc3ccc(OC(F)(F)F)cc3)c2o1` displayed an IC50 at P2Y purinoceptor 1 [1] of over 25000 nM.

`CC(C)c1ccccc1-c1cc2cccc(NC(=O)Nc3ccc(Cl)cc3)c2o1` yielded a Ki on P2Y purinoceptor 1 [2] of 760 nM. Moreover, the IC50 at P2Y purinoceptor 1 [1] was 2000 nM.

Turning to `CC(C)(C)c1ccccc1-c1cc2cccc(NC(=O)Nc3ccc(OC(F)(F)F)cc3)c2o1`, at P2Y purinoceptor 1 [2], the affinity corresponds to a Ki of 400 nM. This compound also came in with an IC50 at P2Y purinoceptor 1 [1] of 4000 nM.

`CC(C)c1ccccc1-c1cc2cccc(NC(=O)Nc3ccc(N(C)C)cc3)c2o1` came in with an IC50 at P2Y purinoceptor 1 [1] of 15800 nM.

As to `Cc1ccc(NC(=O)Nc2cccc3cc(-c4ccccc4C(C)C)oc23)cc1C(F)(F)F`, the inhibition at 10 µM with Platelet [3] stood at 79%. At P2Y purinoceptor 1 [4], this compound registered an inhibition of 69%. Moreover, the midpoint of inhibition against P2Y purinoceptor 1 [1], the IC50, lay at 1600 nM.

On to `CC(C)c1ccccc1-c1cc2cccc(NC(=O)Nc3ccc(OC(F)(F)F)cc3)c2o1`, for which the inhibition at 10 µM in the assay with Platelet [3] was 49%. The Ki at P2Y purinoceptor 1 [2] was determined as 600 nM. Moreover, the IC50 at P2Y purinoceptor 1 [1] turned out to be 4000 nM.

On P2Y purinoceptor 1 [1], `O=C(Nc1ccc(OC(F)(F)F)cc1)Nc1cccc2cc(-c3cccc(C(F)(F)F)c3)oc12` had an IC50 of over 25000 nM.

In the case of `O=C(Nc1ccc(OC(F)(F)F)cc1)Nc1cccc2cc(-c3ccccc3Cl)oc12`, the IC50 at P2Y purinoceptor 1 [1] was over 25000 nM.

On P2Y purinoceptor 1 [4], `CC(C)c1ccccc1-c1cc2cccc(NC(=O)Nc3cccc(C(F)(F)F)c3)c2o1` showed an inhibition of 60%. This compound displayed an IC50 against P2Y purinoceptor 1 [1] of 5000 nM.

Consider `CC(C)c1ccccc1-c1cc2cccc(NC(=O)Nc3ccc(C(C)(C)C)cc3)c2o1`, for which the inhibition at 10 µM in the assay with Platelet [3] is 100%. Further, the IC50 is 300 nM in the assay on Platelet [5] and 1300 nM against P2Y purinoceptor 1 [1]. Further, at P2Y purinoceptor 1 [4], the inhibition worked out at 72%.

Compound `CCCCCc1ccc(NC(=O)Nc2cccc3cc(-c4ccccc4C(C)C)oc23)cc1` displayed a Ki on P2Y purinoceptor 1 [2] of 140 nM. Besides, on P2Y purinoceptor 1 [1], half-maximal inhibition (IC50) was put at 630 nM.

Compound `CCCCOc1ccc(NC(=O)Nc2cccc3cc(-c4ccccc4C(C)C)oc23)cc1` had a Ki on P2Y purinoceptor 1 [2] of 640 nM. On P2Y purinoceptor 1 [1], this compound had an IC50 of 2000 nM.

On P2Y purinoceptor 1 [2], `O=C(Nc1ccc(OC(F)(F)F)cc1)Nc1cccc2cc(-c3ccccc3C(F)(F)F)oc12` returned a Ki of 2500 nM. The same compound displayed an IC50 on P2Y purinoceptor 1 [1] of 6300 nM.
